Measured values reported in the RNAGym collection of RNA variant scans (doi:10.1126/science.aae0568).
Variants at the floor of the assay were thinned out.

B1: tRNA (parent)
chain: GUUCCGUUGGCGUAAUGGUAACGCGUCUCCCUCCUAAGGAGAAGACUGCGGGUUCGAGUCCCGUACGGAACG

Variants of: B1
Experiment: yeast fitness relative to wild type (ratio to wild type); higher = fitter; tRNA-Arg(CCU), competitive growth, 37 C, YPD
Procedure, shortened: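 For this measurement, the tRNA-Arg(CCU) gene was varied by chemical synthesis at a 3% per-site mutation rate across 69 sites, and each variant was placed at the native genomic locus in Saccharomyces cerevisiae. The pooled strains went through a 24-hour competition in YPD at 37°C in six parallel replicates, with amplicons from start and end populations read by 100-nucleotide paired-end sequencing. Darwinian fitness relative to wild type followed from the change in each genotype's frequency. Genotypes needed ≥ 100 starting reads, and estimates < 0.5 were set to 0.5.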

Variant | yeast fitness
U2G C22U U32C A43C G50C | ≤ 0.5
U3A C31U A40C U64A | ≤ 0.5
U2C G48A G52A | 0.623
U2C G12C A40C G67A | ≤ 0.5
U2G G10A | 0.697
U2G G39C | 0.715
U3A A14G | 0.934
U3A A14C A20C U64A | ≤ 0.5
U3A A14G C31G A37U A65U | ≤ 0.5
U2G G9C A70G | 0.585
U3A C24U C31G G44C A69U | ≤ 0.5
U3A C34A A69G | ≤ 0.5
U2G G10C A45U C46U U47C U64C | ≤ 0.5
U3A C4U A43C G50A A70U | ≤ 0.5
U2C C66A | 0.611
U2C U7C U19C C34U G52A U59A | ≤ 0.5
U2C U3C C34A G44C C46U G51A | ≤ 0.5
U2G C30U U32C C55G | ≤ 0.5
U2G G10C U35G C46U A65C G67C | ≤ 0.5
U2G C4A C22U U28G A42U C49A | ≤ 0.5
U2C C33U A69U | ≤ 0.5

Variant | yeast fitness
U3A G25A A37U C61A | ≤ 0.5
U3A G25A G38A | 0.583
U3A C4U G48U | ≤ 0.5
U2G C31G A37G | 0.605
U2C G6C A42G A65U G67A | ≤ 0.5
U3A G58A | 1.01
U2G C4U A20C C30G | ≤ 0.5
U2C U13A | 0.805
U2G A15G G17A U28A C29U A45C A69C | ≤ 0.5
U3A G17C C29U | ≤ 0.5
U3A C22U C24A C27U A43C | 0.522
U2C G6C A21C C66U | ≤ 0.5
U3A G25A U26G | 0.535
U2C G23C C31G C33U A42G G52C G58C | ≤ 0.5
U3A G17A C22U A45G | ≤ 0.5
U2G C4G C11A | ≤ 0.5
U2G G9C A20G A42C C46G C49U A69C | 0.576
U3A C4U C33G C34G A57U | 0.63
U3A A36U A43G G52C | ≤ 0.5
U2G U26G C30U U59G U64G G68A | ≤ 0.5
U3A C22G | 0.714

Variant | yeast fitness
U2C G23C U28C A43U C60A | ≤ 0.5
U3A C46U | 1
U2C G23C G51C | ≤ 0.5
U2C G9C U13C A20C | ≤ 0.5
U3A C11G G12A C22U G39A | ≤ 0.5
U2C U7G A40C G51A G67A | ≤ 0.5
U2G C4U C61A A65U A69C | ≤ 0.5
U2G C31A G56U G67A | ≤ 0.5
U2C C31G G56A U59A | ≤ 0.5
U3A C11A C33U | 0.502
U3A G48A A57U | 0.591
U2G C30U C46A | 0.692
U2G C30U U59C | ≤ 0.5
U2G G10C G56C A69U | ≤ 0.5
U3A G41C C66A | 0.527
U3A A21C C24G G68A | ≤ 0.5
U2G C24A C31G | ≤ 0.5
U3A C66G | 0.669
U3A G10C G17C A37C G50C | ≤ 0.5
U2C U16G C30G G63C | ≤ 0.5
U2G C5G C34G C49G | 0.505

Variant | yeast fitness
U2G G6A G12A C27U A36U C60G | ≤ 0.5
U3A A65G G68A A70U | 0.556
U2G G6A U13G C49U G56A A70G | ≤ 0.5
U2G C29U | 0.851
U3A C4U C11A G44A | ≤ 0.5
U2C G6A A20U C30U A36U C49A | ≤ 0.5
U2C C49A | 0.685
U2G U47G G67U | ≤ 0.5
U3A G12C A15C U19A C34U C49A G67A | ≤ 0.5
U3A G6A A14U C33G | ≤ 0.5
U2G C24G C30G C31U U35A A36U G44A G63C | 0.552
U2G C33A C49G U64C G67C | ≤ 0.5
U3A A36C G51C | 0.534
U3A G38A | 0.787
U2C G25A A37G A70C | ≤ 0.5
U2G G25C C29U C33U A40G G52A U59C A65U | 0.581
U2G C11G C66U | ≤ 0.5
U2C G17A A69C | 0.576
U2G C5U | 0.877
U2G C4U G23C | 0.567
U2C U19A U26C A45C G52C A70G | ≤ 0.5
